# Assays:
# [1] = target: Sodium/potassium-transporting ATPase; assay: In vitro inhibitory concentration against dog kidney Na+/K+ ATPase; type: protein-complex assay, Canis lupus familiaris
# Outline: (§1)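 Na+,K+-ATPase isolated and purified from dog kidney. Inhibition measured as percent hydrolysis of 32P-ATP with versus without compound. […] Single-concentration entries report percent inhibition at the stated concentration. Compounds tested within 1–4 h of dissolution.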
# [2] = Compound at 100 uM was tested in vitro for the inhibition of dog kidney Na+/K+ ATPase; settings: Canis lupus familiaris, target entry is the homologue from another species; outline: as §1
# Cavia porcellus = species: Cavia porcellus; assay: Concentration producing 50% of the maximal increase in the force of contraction in isolated guinea pig left atrium; type: functional; settings: Cardiac atrium
# Outline: (§2)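 Isolated guinea pig atria in solution bubbled with 95% O2/5% CO2, field-stimulated by platinum electrodes at 1 Hz (1 ms square pulses, twice threshold voltage). After 60 min equilibration, cumulative concentrations added, each held until maximal response or arrhythmia.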
# [3] = target: Sodium/potassium-transporting ATPase subunit alpha-1 (Canis lupus familiaris, UniProt P50997); assay: In vitro inhibitory concentration against dog kidney Na+,K+-ATPase
# Outline: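 Na+,K+-ATPase isolated and purified from dog kidney. Inhibition measured as percent hydrolysis of 32P-ATP with versus without compound. Single-concentration entries report percent inhibition at the stated concentration. Compounds tested within 1–4 h of dissolution.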
# [4] = Percent increase in force of contraction in vitro determined using electrically driven guinea pig left atrium.; type: functional; settings: Cavia porcellus, Cardiac atrium; outline: as §2
# [5] = In vitro maximum inotropic effect on contractile force of an electrically driven guinea pig left atrium.; type: functional, Cavia porcellus, Cardiac atrium; outline: as §2
SMILES,IC50 [1] [µM],inhibition [2] [%],EC50 (Cavia porcellus) [µM],IC50 [3] [µM],Emax [4] [%],Concentration giving maximal inotropic effect [5] [µM]
C[C@]12CC[C@H](O)C[C@H]1CC[C@@H]1[C@@H]2CC[C@]2(C)/C(=C/C=N\OCCCN)CC[C@]12O,> 100,,,,,
C[C@]12CC[C@H](O)C[C@H]1CC[C@@H]1[C@@H]2CC[C@]2(C)[C@@H](/C=N/OCC(=O)O)CC[C@]12O,> 100,0,,,,
CO/N=C/C(C)=C/[C@H]1CC[C@]2(O)[C@@H]3CC[C@@H]4C[C@@H](O)CC[C@]4(C)[C@H]3CC[C@]12C,10,,,,,
CO/N=C/[C@H]1CC[C@]2(O)[C@@H]3CC[C@@H]4C[C@@H](O)CC[C@]4(C)[C@H]3CC[C@]12C,32,,,,,
C[C@]12CC[C@H](O)C[C@H]1CC[C@@H]1[C@@H]2CC[C@]2(C)[C@@H](/C=C/C=O)CC[C@]12O,,,4,0.25,45,
CN(C)CCO/N=C1\CC[C@]2(O)[C@@H]3CC[C@@H]4C[C@@H](O)CC[C@]4(C)[C@H]3CC[C@]12C,> 100,,,,,
CC(/C=N/OCCO)=C\[C@H]1CC[C@]2(O)[C@@H]3CC[C@@H]4C[C@@H](O)CC[C@]4(C)[C@H]3CC[C@]12C,7.9,,23,,175,300
C[C@]12CC[C@H](O)C[C@H]1CC[C@@H]1[C@@H]2CC[C@]2(C)[C@@H](/C=N/OCCN)CC[C@]12O,0.16,,0.62,,145,
C[C@]12CC[C@H](O)C[C@H]1CC[C@@H]1[C@@H]2CC[C@]2(C)[C@@H](CC/C=N\OCCN)CC[C@]12O,0.08,,1.1,,70,
CONCCC[C@H]1CC[C@]2(O)[C@@H]3CC[C@@H]4C[C@@H](O)CC[C@]4(C)[C@H]3CC[C@]12C,> 100,40,,,,
CN(C)CCCO/N=C/[C@H]1CC[C@]2(O)[C@@H]3CC[C@@H]4C[C@@H](O)CC[C@]4(C)[C@H]3CC[C@]12C,0.25,,1.3,,235,
C[C@]12CC[C@H](O)C[C@H]1CC[C@@H]1[C@@H]2CC[C@]2(C)[C@@H](CCC=O)CC[C@]12O,,,,40,,
CN(C)CCONC[C@H]1CC[C@]2(O)[C@@H]3CC[C@@H]4C[C@@H](O)CC[C@]4(C)[C@H]3CC[C@]12C.Cl.Cl,50,,,,18,300
C[C@]12CC[C@H](O)C[C@H]1CC[C@@H]1[C@@H]2CC[C@]2(C)[C@@H](CNOCCCN)CC[C@]12O,0.4,,3.9,,237,
CN(C)CCCCO/N=C/[C@H]1CC[C@]2(O)[C@@H]3CC[C@@H]4C[C@@H](O)CC[C@]4(C)[C@H]3CC[C@]12C,2,,4.7,,214,
CN(C)CCO/N=C/[C@H]1CC[C@]2(O)[C@@H]3CC[C@@H]4C[C@@H](O)CC[C@]4(C)[C@H]3CC[C@]12C,1,,,,39,
C[C@]12CC[C@H](O)C[C@H]1CC[C@@H]1[C@@H]2CC[C@]2(C)[C@@H](/C=C/C=N/OCCN)CC[C@]12O,0.02,,0.05,,155,0.3
CO/N=C/C=C/[C@H]1CC[C@]2(O)[C@@H]3CC[C@@H]4C[C@@H](O)CC[C@]4(C)[C@H]3CC[C@]12C,4,,,,,
C[C@]12CC[C@H](O)C[C@H]1CC[C@@H]1[C@@H]2CC[C@]2(C)[C@@H](/C=C/C=N\OCC(=O)O)CC[C@]12O,> 100,40,,,,
CC(/C=N/OCCCCN)=C\[C@H]1CC[C@]2(O)[C@@H]3CC[C@@H]4C[C@@H](O)CC[C@]4(C)[C@H]3CC[C@]12C,1.26,,4,,106,
C[C@]12CC[C@H](O)C[C@H]1CC[C@@H]1[C@@H]2CC[C@]2(C)/C(=N/OCCN)CC[C@]12O,> 100,,,,,
CONC[C@H]1CC[C@]2(O)[C@@H]3CC[C@@H]4C[C@@H](O)CC[C@]4(C)[C@H]3CC[C@]12C,79,,,,,
